Results published in ChEMBL document CHEMBL1126785, “Peptidomimetic HIV protease inhibitors: phosphate prodrugs with improved biological activities” (J Med Chem, 1993).

What was measured:
[1] = tested on: Human immunodeficiency virus 1; assay: (§1) Tested for the inhibition of p24 production in HIV-1 IIIB infected human peripheral blood mononuclear cells (PBMC); type: functional, organism-based
How it was run: (§2)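 Human PBMC (5×10^4 cells) were infected with HIV-1 IIIB at MOI 0.003 for 90 min. They were then kept in triplicate wells with continuous compound present for 7 days; compounds came from 10 mM DMSO stocks. Supernatant p24 was measured by ELISA. IC50 and IC90 were taken from linear regression on the linear part of the dose-response curve.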

[2] = target: Human immunodeficiency virus type 1 protease (Human immunodeficiency virus 1, UniProt Q72874); assay: Tested for inhibitory activity against HIV-1 protease
How it was run: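 Recombinant HIV-1 protease hydrolysing 2.5 mM synthetic octapeptide substrate H-Val-Ser-Gln-Asn-Tyr-Pro-Ile-Val-OH, with or without inhibitor. Run at 30 °C in 100 mM sodium acetate pH 5.5 with 10% glycerol, 5% ethylene glycol and 0.1% Nonidet P-40. Stopped after 30 min with 1% trifluoroacetic acid; hydrolysis quantified by HPLC.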

[3] = tested on: Human immunodeficiency virus 1; assay: as §1; type: functional; how it was run: as §2

With `CC[C@H](C)[C@H](NC(=O)[C@H](C(C)C)[C@@H](O)[C@H](O)[C@H](CC1CCCCC1)NC(=O)[C@H](Cc1c[nH]cn1)NC(=O)COc1cccc2ccccc12)C(=O)NCc1ccccn1` the IC50 [1] was 50.2 nM, the Ki [2] was under 1 nM and the IC90 [3] was 223 nM.
